# Results from different studies.
# Protocols differ between the studies behind these lines.
# Target: Microtubule-associated serine/threonine-protein kinase 1 (MAST1, Homo sapiens, UniProt Q9Y2H9)
Structure (SMILES),read-out,method,tested at,remaining binding [%]
O=C(NCCCN1CCOCC1)c1ccc(Nc2nccc(-c3cc4ccccc4s3)n2)cc1,binding,competition with immobilised ligand,1 µM,78
FC(F)(F)Oc1cccc(-c2cnc3ccc(-c4ccncc4)nn23)c1,cell-free assay,competition with immobilised ligand,5 µM,51
Cc1cc(-n2nc(Cc3cc(F)cc(C(F)(F)F)c3)nc2C)ccc1C(N)=O,cell-free assay,competition with immobilised ligand,1 µM,100
O=C(c1ccc(Nc2ncc(Cl)c(-c3ccc(Cl)s3)n2)cc1)N1CCC(N2CCCC2)CC1,binding,competition with immobilised ligand,1 µM,16
CC(=O)C1=C(C)N(c2cccc(C(F)(F)F)c2)C(=O)N[C@@H]1c1ccc(C#N)nc1,cell-free assay,competition with immobilised ligand,1 µM,96.9
CN(CCCC(F)(F)F)c1nccc(-c2cnn3ncccc23)n1,binding,,1 µM,100
O=c1nc(-c2ccccn2)sc2ccccc12,binding,competition with immobilised ligand,1 µM,73
O=C(c1ccc(Nc2nccc(-c3cc4ccccc4s3)n2)cc1)N1CCC(N2CCCC2)CC1,binding,competition with immobilised ligand,1 µM,53
CC1CCCN1c1nccc(-c2cnn3ncccc23)n1 (stereo not drawn),binding,,1 µM,100
c1cncc(-c2cccc(Nc3nccc(NC4CCCCC4)n3)c2)c1,binding,competition with immobilised ligand,10 µM,95
N[C@@H]1CCN(c2nccc(-c3cnn4ncccc34)n2)C1,binding,,1 µM,100
CNC(=O)[C@@H]1CC[C@@H](n2c(-c3ccc4cnccc4c3)nc3ccc(C(=O)NCc4cccc(C(N)=O)c4)cc32)C1,binding,competition with immobilised ligand,1 µM,100
COc1ncc2cc3ccccc3nc2c1C#N,cell-free assay,competition with immobilised ligand,5 µM,98
CC(=O)N1CCC(c2ccc(C(=O)NC3=NCCN3)cc2C(F)(F)F)CC1,cell-free assay,competition with immobilised ligand,1 µM,87
CN(C)c1ncc(F)c(-c2cnn3ncccc23)n1,binding,,1 µM,96
O=C(Nc1c[nH]nc1C(=O)NC1CCNCC1)c1cc(F)cc(F)c1,binding,competition with immobilised ligand,1 µM,100
COc1ccc2cc(OCC3(C(=O)O)CN(C(=O)c4ccc(F)cc4)C3)ccc2c1,cell-free assay,competition with immobilised ligand,1 µM,100
C[C@@H]1CCN(c2nccc(-c3cnn4ncccc34)n2)C1,binding,,1 µM,100
Cc1c(NC(=O)c2cc(C(N)=O)nc3cc(F)ccc23)c(C(F)(F)F)nn1Cc1ccc(C#N)cc1,cell-free assay,competition with immobilised ligand,1 µM,77
COc1ccnn2ncc(-c3ccnc(N(C)C)n3)c12,binding,,1 µM,99
Nc1ncc2c(n1)-c1c([nH]c3ccc(C#CC4CC4)cc13)CCCC2,binding,competition with immobilised ligand,1 µM,62
